# Experimental data taken from ChEMBL document CHEMBL2331220, “Benzimidazole clubbed with triazolo-thiadiazoles and triazolo-thiadiazines: new anticancer agents” (2013).
# What was measured:
# Format in all cases: functional
# UO-31 [1] = assay: Cytotoxicity against human UO31 cells assessed as cell growth at 10 uM after 48 hrs by SRB assay relative to control; conditions: UO-31, 48 h, read-out: Activity
# Summary of the method: (§1)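 NCI single-dose primary screen: compound added at 1 × 10⁻⁵ M, cultures incubated 48 h. Protein stained with sulforhodamine B. Result given as percent growth of treated cells relative to untreated controls, where negative values mean cell kill.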
# UO-31 [2] = assay: Growth inhibition of human UO31 cells at 10 uM after 48 hrs by SRB assay relative to control; conditions: UO-31, 48 h, read-out: GI; summary of the method: as §1
# T47D = assay: Cytotoxicity against human T47D cells assessed as cell growth at 10 uM after 48 hrs by SRB assay relative to control; conditions: read-out: Activity; summary of the method: as §1
# HOP-62 [3] = assay: Cytotoxicity against human HOP62 cells assessed as cell growth at 10 uM after 48 hrs by SRB assay relative to control; conditions: HOP-62, 48 h, read-out: Activity
# Summary of the method: (§2)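 Single-dose NCI screen. Compound was added at 1 × 10^-5 M and cultures were incubated 48 h. End point was sulforhodamine B protein staining, reported as percent growth of treated cells versus untreated control cells.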
# HOP-62 [4] = assay: Growth inhibition of human HOP62 cells at 10 uM after 48 hrs by SRB assay relative to control; conditions: HOP-62, 48 h, read-out: GI; summary of the method: as §1
# NCI-H522 [5] = assay: Growth inhibition of human NCI-H522 cells at 10 uM after 48 hrs by SRB assay relative to control; conditions: NCI-H522, 48 h, read-out: GI; summary of the method: as §1
# NCI-H522 [6] = assay: Cytotoxicity against human NCI-H522 cells assessed as cell growth at 10 uM after 48 hrs by SRB assay relative to control; conditions: NCI-H522, 48 h, read-out: Activity; summary of the method: as §2
# NCI-H322M = assay: Cytotoxicity against human NCI-H322M cells assessed as cell growth at 10 uM after 48 hrs by SRB assay relative to control; conditions: read-out: Activity; summary of the method: as §2
# IGROV-1 = assay: Growth inhibition of human IGROV1 cells at 10 uM after 48 hrs by SRB assay relative to control; conditions: IGROV-1, 48 h, read-out: GI; summary of the method: as §1
# HOP-92 = assay: Cytotoxicity against human HOP92 cells assessed as cell growth at 10 uM after 48 hrs by SRB assay relative to control; conditions: HOP-92, 48 h, read-out: Activity; summary of the method: as §2
# MCF7 [7] = assay: Growth inhibition of human MCF7 cells at 10 uM after 48 hrs by SRB assay relative to control; conditions: MCF7, 48 h, read-out: GI; summary of the method: as §1
# MCF7 [8] = assay: Cytotoxicity against human MCF7 cells assessed as cell growth at 10 uM after 48 hrs by SRB assay relative to control; conditions: MCF7, 48 h, read-out: Activity; summary of the method: as §2
Compound,growth at 10 µM (UO-31 [1]) [%],further results
COc1ccc(-c2nn3c(CCC(=O)c4nc5ccccc5[nH]4)nnc3s2)cc1,69.6,
O=C(CCc1nnc2sc(-c3ccc(O)cc3)nn12)c1nc2ccccc2[nH]1,67.7,inhibition of growth at 10 µM (UO-31 [2]): ≤ 32%
O=C(CCc1nnc2sc(CCl)nn12)c1nc2ccccc2[nH]1,83.9,
NCCCc1nn2c(CCC(=O)c3nc4ccccc4[nH]3)nnc2s1,73.8,
O=C(CCc1nnc2sc(S)nn12)c1nc2ccccc2[nH]1,76.6,
O=C(CCc1nnc2sc(Nc3ccc(Cl)cc3)nn12)c1nc2ccccc2[nH]1,64.2,inhibition of growth at 10 µM (UO-31 [2]): ≤ 32%
NC1=Nn2c(CCC(=O)c3nc4ccccc4[nH]3)nnc2SC1,80.4,
O=C(CCc1nnc2n1N=C(O)CS2)c1nc2ccccc2[nH]1,79.8,
CCOC1=Nn2c(CCC(=O)c3nc4ccccc4[nH]3)nnc2SC1,80.3,
O=C(CCc1nnc2n1N=C(Cl)CS2)c1nc2ccccc2[nH]1,78.9,
Cc1nn2c(CCC(=O)c3nc4ccccc4[nH]3)nnc2s1,,growth at 10 µM (T47D): 84.2%
O=C(CCc1nnc2sc(CCCl)nn12)c1nc2ccccc2[nH]1,80.1,
CCOc1nn2c(CCC(=O)c3nc4ccccc4[nH]3)nnc2s1,,growth at 10 µM (HOP-62 [3]): 28.7%; inhibition of growth at 10 µM (HOP-62 [4]): ≤ 32%
O=C(CCc1nnc2sc(C(c3ccccc3)c3ccccc3)nn12)c1nc2ccccc2[nH]1,,inhibition of growth at 10 µM (NCI-H522 [5]): ≤ 32%; growth at 10 µM (NCI-H522 [6]): 30.2%
N#CCc1nn2c(CCC(=O)c3nc4ccccc4[nH]3)nnc2s1,75.5,
C=Cc1nn2c(CCC(=O)c3nc4ccccc4[nH]3)nnc2s1,76.2,
O=C(CCc1nnc2sc(-c3ccccc3S)nn12)c1nc2ccccc2[nH]1,,growth at 10 µM (NCI-H322M): 73.9%
C/C=C\c1nn2c(CCC(=O)c3nc4ccccc4[nH]3)nnc2s1,54.9,inhibition of growth at 10 µM (IGROV-1): ≤ 32%
O=C(CCc1nnc2sc(-c3ccccc3O)nn12)c1nc2ccccc2[nH]1,51.3,inhibition of growth at 10 µM (IGROV-1): ≤ 32%
O=C(CCc1nnc2sc(CS)nn12)c1nc2ccccc2[nH]1,79.4,
O=C(CCc1nnc(S)o1)c1nc2ccccc2[nH]1,,growth at 10 µM (HOP-92): 69.4%
Nc1ccccc1-c1nn2c(CCC(=O)c3nc4ccccc4[nH]3)nnc2s1,,inhibition of growth at 10 µM (MCF7 [7]): ≤ 32%; growth at 10 µM (MCF7 [8]): 62%
O=C(CCc1nnc2sc(Cc3ccccc3Cl)nn12)c1nc2ccccc2[nH]1,63,inhibition of growth at 10 µM (UO-31 [2]): ≤ 32%
O=C(CCc1nnc2sc(COc3ccccc3)nn12)c1nc2ccccc2[nH]1,64.3,inhibition of growth at 10 µM (UO-31 [2]): ≤ 32%
